High-throughput results from PubChem.
The list is not random: actives were taken first. Their share in the collection is about 2.6%.
TNAP act hiacc = increases human TNAP activity under high phosphate acceptor concentration; purified TNAP, CDP-star luminescence, 1 M DEA, 30 min; active compounds read high; 0 = EDTA background, 1 = DMSO-only activity; activation factor at 20 µM; P05186; 200,000 tested, under 10 active;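 active = activation factor at least 2 at 20 µM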
Target sequence (P05186 whole entry, looked up): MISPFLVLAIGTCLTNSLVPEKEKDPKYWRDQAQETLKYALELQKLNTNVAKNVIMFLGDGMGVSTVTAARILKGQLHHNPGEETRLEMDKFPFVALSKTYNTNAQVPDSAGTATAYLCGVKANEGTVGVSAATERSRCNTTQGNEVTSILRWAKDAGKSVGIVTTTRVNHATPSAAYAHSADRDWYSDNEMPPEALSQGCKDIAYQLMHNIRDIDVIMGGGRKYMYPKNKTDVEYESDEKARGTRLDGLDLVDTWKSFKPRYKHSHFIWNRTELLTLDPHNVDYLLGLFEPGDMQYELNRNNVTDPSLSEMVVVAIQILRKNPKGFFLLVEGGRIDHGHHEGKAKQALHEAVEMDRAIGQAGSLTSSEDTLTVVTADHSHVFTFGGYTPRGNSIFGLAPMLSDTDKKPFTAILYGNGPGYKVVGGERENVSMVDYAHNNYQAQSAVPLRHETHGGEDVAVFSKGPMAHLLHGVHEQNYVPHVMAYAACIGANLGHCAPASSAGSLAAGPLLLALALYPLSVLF
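Assay system: human TNAP; Input: enzyme diluted 1/800 final; Reagent: CDP-star luminogenic substrate at 100 µM final; Timing: 30 min, room temperature; Signal: luminescence; Evaluation: TNAP activation factor scaled between EDTA and DMSO control wells.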
WT yeast gro inh = growth inhibition of WT yeast, mitochondrial fusion screen; mitochondrial fusion phenotypic screen, WT strain; AID 1362; inhibition, % at 10 µM; 190,000 tested, 2.1% active; in the data active = inhibition above about 58%; tested in S. cerevisiae
TNAP inh hi DEA = blocks human TNAP under high phosphate acceptor concentration; P05186; purified TNAP, CDP-star luminescence, 1 M DEA; inhibition, % at 20 µM; 200,000 tested, 0.03% active; AID 1135;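 active = over 50% inhibition of tissue-nonspecific alkaline phosphatase at 20 µM in the single-dose screen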;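 note: plate controls were DMSO wells for no effect and EDTA-quenched wells as full inhibition for full effect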
TNAP inh no acc = blocks human TNAP activity with no phosphate acceptor present. purified TNAP, CDP-star luminescence, 30 min. inhibition, % at 20 µM. 200,000 tested, 0.26% active. AID 1012;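 active = tissue-nonspecific alkaline phosphatase inhibition above about 50% at 20 µM in the single-dose screen, limit read from the data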;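 note: 0% = DMSO negative control and 100% = EDTA positive control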
Arbovirus inh = antivirals against arbovirus infection | arbovirus infection cell-based antiviral screen | inhibition, % at 10 µM | 200,000 tested, 0.37% active | AID 1251; in the data active = inhibition above about 30%
* hit, by the source's call.

SMILES	TNAP act hiacc	WT yeast gro inh	TNAP inh hi DEA	TNAP inh no acc	Arbovirus inh
O=C1[C@H]2[C@@H](C(=O)N1c1cccc3ccccc13)C1(C(=O)c3ccccc3C1=O)N1CCC[C@@H]21	1	-2	-4	-11	-7
O=C(O)c1[nH]nc2c1COc1ccccc1-2	1	9	0	91*	6
CC1CCc2nc(NC(=O)CN3CCN(c4ccc(F)cc4)CC3)sc2C1 (stereo not given)	1	67*	0	-6	-19
COc1ccccc1NC(=S)NNC(=O)c1cc(C)nn1C	1.1	14	-9	-43	5
CC(=O)N(C)c1nnc(-c2cnccn2)s1	1	74*	-2	-10	7
CN(C)S(=O)(=O)c1ccc(NC(=O)CNc2cc(S(=O)(=O)N3CCCC3)ccc2OCC(F)(F)F)cc1	1	0	-1	-17	2
CC(C)(C)c1c(Cl)c(O)c(-c2ccccc2)c(=O)n1-c1ccccc1	0.9	5	6	3	84*
CC(C)Cc1ccc(C(C)C(=O)OCC(=O)c2c[nH]c3ccccc23)cc1 (stereo not given)	1	69*	0	-12	-29
COCCN1Cc2cccc(C(=O)Nc3ccc(C)cc3)c2C1=O	1	2	0	0	2
Cc1ccc(NC(=O)Cn2c(-c3ccc(F)cc3)cnc2SCC(=O)Nc2c(C)cccc2C)cc1	1	-8	-1	-19	-18
Cc1ccccc1N=C(NOCc1ccccc1)c1nonc1N	1	32	1	-8	-3
COc1cc(/C=C2\SC(=O)N(c3ccccc3Cl)C2=O)cc([N+](=O)[O-])c1O	0.9	83*	14	24	4
N/C(=N\c1nc2c(c(=O)[nH]1)CCC2)Nc1ccccc1	1.1	1	-5	-50	1
CCC(c1nnnn1C(C)(C)C)N1CCN(c2cc(Cl)ccc2C)CC1 (stereo not given)	1.1	73*	-6	-10	2
CC(C)Nc1nc(Oc2cccc(Cl)c2Cl)cc(C(F)(F)F)n1	1	87*	0	-6	9
CNC(=S)/N=C/NOCc1ccc(Cl)cc1Cl	1	62*	-2	-14	-33
Cc1cc(C)nc(SCC(=O)Nc2nc(-c3ccccc3)c(-c3ccccc3)o2)n1	1	54	1	-9	-4
O=C(Nc1nc(-c2ccccn2)cs1)c1ccc(Br)s1	1.1	60*	-7	-13	-21
c1ccc(CN2CCN(C3=Nc4cccc5cccc3c45)CC2)cc1	1	2	4	0	-25
Cc1cc(C)nc(-n2nc(C)cc2Nc2ccccc2)n1	1	72*	-4	-4	-13
CCOC(=O)c1c(C)n(O)c2ccc(Cl)cc2c1=O	0.9	-22	8	-9	0
O=C(Nc1nnc(-c2cccs2)o1)c1cc(-c2ccccc2)nc2ccccc12	1.1	71*	-7	-12	-11
O=Cc1ccccc1-n1cncn1	1.1	2	-6	-10	-2
CCNC(=O)C(=O)NCc1ccncc1	1	-13	-5	-5	3
CC(=O)Nc1ccccc1/C=C/c1ccc2c(C)cc(C)c(O)c2n1	0.9	77*	9	-47	-7
SMILES	TNAP act hiacc	WT yeast gro inh	TNAP inh hi DEA	TNAP inh no acc	Arbovirus inh
Cc1ccc(Cl)cc1NC(=S)NCCCSC1CCCCC1	1.1	86*	-12	-27	-31
Cc1cccc(NC(=S)N/N=C/c2ccc3c(c2)OCO3)c1	1	60*	-3	0	-2
O=C(O)c1n[nH]c2c1CCCC2	1	10	-3	13	3
c1coc(Cn2c(-c3ccco3)nc3ccccc32)c1	1.1	-4	-6	-10	2
C=CCn1nnc2sc3c(c2c1=O)CCC(C)C3 (stereo not given)	1	-1	-4	-16	2
Cc1nn(C(C)C(=O)NCC2CCCO2)c(=O)c2cc3occc3n12 (stereo not given)	1	61*	-4	-13	-1
Cc1sc(NC(=O)CSc2nnnn2C2CCCCC2)c(C#N)c1C	1	75*	-2	-10	-1
Cc1ccc(CNC(=O)C2CCCN(c3nc4ccsc4c(=O)s3)C2)cc1 (stereo not given)	1.1	-2	-6	-7	-17
O=C1c2ccccc2-c2n[nH]c(=O)c3ccc(N4CCCCC4)c1c23	0.9	63*	14	9	-16
Cc1cc(C)c2oc(C(=O)Nc3ccc(S(=O)(=O)N4CCCC(C)C4)cc3)cc(=O)c2c1 (stereo not given)	1	9	0	-6	-13
CCOC(=O)C1(Cc2ccc(O)cc2)NC(c2ccco2)C2C(=O)N(c3ccccc3F)C(=O)C21 (stereo not given)	1	1	1	-5	5
CCC1(c2ccccc2)NC(=S)N(c2ccc(C)cc2)N1 (stereo not given)	1	62*	2	1	-23
O=C(Cn1nc(-c2cccc(Cl)c2)ccc1=O)Nc1ccc(C(=O)NC2CC2)cc1	1.1	-20	-7	-12	7
CCS(=O)(=O)c1ccc2oc(SCC(=O)NCCc3ccccc3)nc2c1	1	3	-4	-11	-1
O=C(COC(=O)C1(c2ccc(F)cc2)CCCC1)N1CCc2ccccc21	1	3	-4	-10	5
O=C(CSc1n[nH]c(-c2ccccc2)n1)c1ccc(O)c(O)c1	1	-1	-2	68*	-10
O=C1CC(C(=O)N2CCOCC2)C2(CCCC2)O1 (stereo not given)	1	-20	-2	-19	2
CC(C)Cn1c(-c2ccc(F)cc2)n[nH]c1=S	1	3	2	18	-2
O=C(N/C=N/OCc1ccc(Cl)cc1Cl)NOCc1ncc(C(F)(F)F)cc1Cl	1	69*	-3	-3	-41
Cc1ccsc1/C=N/NC(=O)Cn1cnc2ccccc21	1	-13	-3	-6	-9
CCCC[n+]1c(-c2ccc(Cl)cc2Cl)csc1Nc1ccccc1	1	68*	4	-10	-9
O=C(CSc1ccc2ccccc2c1)NCCc1ccc(O)c(O)c1	1	-4	-2	54*	-5
Clc1ccc(CO/N=C2\CCCc3nonc32)c(Cl)c1	1	26	-4	-10	1
COc1ccc2c(c1)-c1nc(NC(=O)c3cccs3)sc1CC2	1	72*	-4	-11	-29
N=c1c2c(ncn1Cc1ccco1)Oc1ccc3ccccc3c1C2c1ccccc1 (stereo not given)	1	66*	-1	-2	-32
CC1C/C(=C/c2ccccn2)C(=O)/C(=C/c2ccccn2)C1 (stereo not given)	1	87*	-4	-10	-39
C=CCNCCCOc1ccc(Cl)cc1C(C)(C)C	1.1	75*	-9	-7	-43
CC(C(=O)NC1CCCC1)N1CCN(Cc2ccccc2)CC1 (stereo not given)	1	18	-3	-11	18
Cc1nn(-c2ccccc2)c(C)c1/C=N/NC(=O)c1cc(-c2cccc3ccccc23)n[nH]1	1	36	0	-12	-4
